According to ChEMBL document CHEMBL2321816, “Synthesis and antitumor evaluation of arctigenin derivatives based on antiausterity strategy” (Eur J Med Chem, 2013):
Active and inactive are the calls of the source. The rule behind the calls is not given here.

What was measured:
PANC-1 = test: Cytotoxicity against human PANC1 cells assessed as cell viability after 3 hrs by WST-8 cells; assay type: functional
Summary of the method: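 PANC-1 cells, 2 × 10⁴/well, grown 24 h in DMEM at 37 °C in 5% CO₂. Cells were PBS-washed and then exposed 24 h to serial dilutions in nutrient-deprived medium or in normal DMEM. After a PBS wash, WST-8 in DMEM was added for 3 h and A450 was read. Viability was taken against blank and control from the mean of three wells. PC50 is the concentration killing 50% of cells preferentially in NDM.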

CAPAN-1 = test: Antitumor activity against human Capan1 cells injected into BALB/cAJcl-nu-nu mouse assessed as reduction in tumor weight at 50 ug for 6 days in a week upto 28th days treatment started on 15th day tumor injection; assay type: functional
Summary of the method: (§1)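 Female BALB/cAJcl-nu/nu mice, five weeks old, injected s.c. on the right back with 5 × 10⁶ CAPAN-1 cells in DMEM. At two weeks, mice with tumors around 5 mm were randomized to treatment or vehicle groups. Drug was given from a DMSO stock (10 mg/mL) diluted in saline, 0.2 mL i.p., 6 days/week for 4 weeks. Body weight and tumor size were taken weekly. Tumors were weighed wet at the end.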

Mus musculus [1] = organism: Mus musculus; test: Toxicity in human Capan1 cells injected BALB/cAJcl-nu-nu mouse assessed as behavior at 50 ug for 6 days in a week upto 28th days treatment started on 15th day tumor injection; assay type: organism-based; conditions: capan-1, 144 h; summary of the method: as §1
Mus musculus [2] = organism: Mus musculus; test: Toxicity in human Capan1 cells injected BALB/cAJcl-nu-nu mouse assessed as body weight at 50 ug for 6 days in a week upto 28th days treatment started on 15th day tumor injection; assay type: organism-based; conditions: capan-1, 144 h; summary of the method: as §1

| Compound | PC50 (PANC-1) [µM] | also measured |
| --- | --- | --- |
| CCCCCCOc1cc(C[C@H]2C(=O)OC[C@@H]2Cc2ccc(OC)c(OC)c2)ccc1O | 3.89 | – |
| CCCOc1cc(C[C@H]2C(=O)OC[C@@H]2Cc2ccc(OCC)c(OCCC)c2)ccc1O | 28.6 | – |
| CCOc1ccc(C[C@H]2COC(=O)[C@@H]2Cc2ccc(O)c(OC)c2)cc1OC | 0.49 | – |
| CCCCOc1cc(C[C@H]2C(=O)OC[C@@H]2Cc2ccc(OC)c(OC)c2)ccc1O | 7.14 | – |
| COc1ccc(C[C@H]2COC(=O)[C@@H]2Cc2ccc(O)c(OC(C)C)c2)cc1OC | 4.16 | – |
| CCOc1cc(C[C@H]2C(=O)OC[C@@H]2Cc2ccc(OC)c(OCC)c2)ccc1O | 0.66 | – |
| CCOc1cc(C[C@H]2COC(=O)[C@@H]2Cc2ccc(O)c(OC)c2)ccc1OC | 4.71 | – |
| CCCOc1cc(C[C@H]2C(=O)OC[C@@H]2Cc2ccc(OC)c(OC)c2)ccc1O | 3.74 | – |
| CCCOc1cc(C[C@H]2C(=O)OC[C@@H]2Cc2ccc(OC)c(OCCC)c2)ccc1O | 13.6 | – |
| CCOc1cc(C[C@H]2C(=O)OC[C@@H]2Cc2ccc(OCC)c(OCC)c2)ccc1O | 0.78 | inhibition (CAPAN-1): Active; Activity (Mus musculus [1]): Non-toxic; Activity (Mus musculus [2]): Non-toxic |
| CCCOc1cc(C[C@H]2C(=O)OC[C@@H]2Cc2ccc(OC)c(OCC)c2)ccc1O | 3.54 | – |
| CCOc1cc(C[C@H]2C(=O)OC[C@@H]2Cc2ccc(OCC)c(OC)c2)ccc1O | 4.77 | – |
| CCOc1cc(C[C@H]2C(=O)OC[C@@H]2Cc2ccc(OC)c(OC)c2)ccc1O | 3.74 | – |
| COc1cc(C[C@H]2C(=O)OC[C@@H]2Cc2ccc(OC)c(OC)c2)ccc1O [ARCTIGENIN] | 0.8 | inhibition (CAPAN-1): Active; Activity (Mus musculus [1]): Non-toxic; Activity (Mus musculus [2]): Non-toxic |
| CCOc1ccc(C[C@H]2COC(=O)[C@@H]2Cc2ccc(O)c(OC)c2)cc1OCC | 4.85 | – |
| COc1ccc(C[C@H]2COC(=O)[C@@H]2Cc2ccc(O)c(OCCO)c2)cc1OC | 7.7 | – |
